Assay results from ChEMBL document CHEMBL4052644, “Synthesis of novel benzylidene analogues of betulinic acid as potent cytotoxic agents” (Eur J Med Chem, 2017).

Tests used:
PC-3 [1] = assay: Cytotoxicity against human PC3 cells assessed as reduction in cell viability after 48 hrs by SRB assay; format: functional, cell-based; conditions: PC-3, 48 h
Procedure, shortened: (§1)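 SRB assay. Compounds active at 10 µM in the primary screen were retested at 1, 2.5 and 5 µM, and IC50 was calculated from these concentrations. The normal breast epithelial line fR2 was tested alongside the cancer lines.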

A549 [2] = assay: Growth inhibition of human A549 cells at 10 uM after 48 hrs by SRB assay relative to control; format: functional; conditions: A549, 48 h, read-out: GI
Procedure, shortened: (§2)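 Primary SRB screen of every compound at a single concentration of 10 µM. Growth inhibition is expressed relative to control.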

MIA PaCa-2 [3] = assay: Growth inhibition of human MIAPaCa2 at 10 uM after 48 hrs by SRB assay relative to control; format: functional; conditions: MIA PaCa-2, 48 h, read-out: GI; procedure, shortened: as §2
MCF7 [4] = assay: Cytotoxicity against human MCF7 cells assessed as reduction in cell viability after 48 hrs by SRB assay; format: functional, cell-based; conditions: MCF7, 48 h; procedure, shortened: as §1
PC-3 [5] = assay: Growth inhibition of human PC3 cells at 10 uM after 48 hrs by SRB assay relative to control; format: functional; conditions: PC-3, 48 h, read-out: GI; procedure, shortened: as §2
A549 [6] = assay: Cytotoxicity against human A549 cells assessed as reduction in cell viability after 48 hrs by SRB assay; format: functional, cell-based; conditions: A549, 48 h; procedure, shortened: as §1
HCT-116 [7] = assay: Growth inhibition of human HCT116 cells at 10 uM after 48 hrs by SRB assay relative to control; format: functional; conditions: HCT-116, 48 h, read-out: GI; procedure, shortened: as §2
[8] = Cytotoxicity against human FR2 cells assessed as reduction in cell viability after 48 hrs by SRB assay; format: cell-based; conditions: FR2, 48 h; procedure, shortened: as §1
HCT-116 [9] = assay: Cytotoxicity against human HCT116 cells assessed as reduction in cell viability after 48 hrs by SRB assay; format: functional, cell-based; conditions: HCT-116, 48 h; procedure, shortened: as §1
MIA PaCa-2 [10] = assay: Cytotoxicity against human MIAPaCa2 cells assessed as reduction in cell viability after 48 hrs by SRB assay; format: functional, cell-based; conditions: MIA PaCa-2, 48 h; procedure, shortened: as §1
MCF7 [11] = assay: Growth inhibition of human MCF7 cells at 10 uM after 48 hrs by SRB assay relative to control; format: functional; conditions: MCF7, 48 h, read-out: GI; procedure, shortened: as §2
[12] = Selectivity index, ratio of IC50 for human FR2 cells to IC50 for human MCF7 cells; format: functional
Procedure, shortened: (§3)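 Selectivity index is the IC50 in normal breast epithelial fR2 cells divided by the IC50 in each cancer line. All IC50 values come from the SRB assay.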

[13] = Selectivity index, ratio of IC50 for human FR2 cells to IC50 for human A549 cells; format: functional; procedure, shortened: as §3
[14] = Selectivity index, ratio of IC50 for human FR2 cells to IC50 for human HCT116 cells; format: functional; procedure, shortened: as §3
[15] = Selectivity index, ratio of IC50 for human FR2 cells to IC50 for human PC3 cells; format: functional; procedure, shortened: as §3

Structure (SMILES) | IC50 (PC-3 [1]) [µM] | inhibition of growth at 10 µM (A549 [2]) [%] | inhibition of growth at 10 µM (MIA PaCa-2 [3]) [%] | IC50 (MCF7 [4]) [µM] | inhibition of growth at 10 µM (PC-3 [5]) [%] | IC50 (A549 [6]) [µM] | inhibition of growth at 10 µM (HCT-116 [7]) [%] | IC50 [8] [µM] | IC50 (HCT-116 [9]) [µM] | IC50 (MIA PaCa-2 [10]) [µM] | inhibition of growth at 10 µM (MCF7 [11]) [%] | Ratio IC50 [12] | Ratio IC50 [13] | Ratio IC50 [14] | Ratio IC50 [15]
C=C(C)[C@@H]1CC[C@]2(C(=O)O)CC[C@]3(C)[C@H](CC[C@@H]4[C@@]5(C)CC[C@H](O)C(C)(C)[C@@H]5CC[C@]43C)[C@@H]12 [BETULINIC ACID] | > 10 | 40 | 26 | > 10 | 49 | > 10 | 42 | 30.1 | > 10 | > 10 | 28 |  |  |  | 
C=C(C)[C@@H]1CC[C@]2(C(=O)O)CC[C@]3(C)[C@H](CC[C@@H]4[C@@]5(C)C/C(=C\c6ccsc6)[C@H](O)C(C)(C)[C@@H]5CC[C@]43C)[C@@H]12 | > 10 | 72 | 70 | 1.71 | 35 | > 10 | 62 | 11.1 | > 10 | > 10 | 79 | 6.461 |  |  | 
C=C(C)[C@@H]1CC[C@]2(C(=O)O)CC[C@]3(C)[C@H](CC[C@@H]4[C@@]5(C)CCC(=O)C(C)(C)[C@@H]5CC[C@]43C)[C@@H]12 [BETUNOLIC ACID] | > 10 | 62 | 36 | > 10 | 43 | 5.7 | 49 | 16.2 | > 10 | > 10 | 43 |  | 2.838 |  | 
C=C(C)[C@@H]1CC[C@]2(C(=O)O)CC[C@]3(C)[C@H](CC[C@@H]4[C@@]5(C)C/C(=C/C=C/c6ccccc6)C(=O)C(C)(C)[C@@H]5CC[C@]43C)[C@@H]12 | 7.8 | 93 | 48 | 7.2 | 71 | 3.4 | 66 | 13.1 | 5.8 | > 10 | 84 | 1.825 | 3.864 | 2.265 | 1.684
C=C(C)[C@@H]1CC[C@]2(C(=O)O)CC[C@]3(C)[C@H](CC[C@@H]4[C@@]5(C)C/C(=C\c6c(Cl)cccc6Cl)[C@H](O)C(C)(C)[C@@H]5CC[C@]43C)[C@@H]12 | > 10 | 40 | 38 | > 10 | 38 | > 10 | 40 | 13.3 | > 10 | > 10 | 56 |  |  |  | 
C=C(C)[C@@H]1CC[C@]2(C(=O)O)CC[C@]3(C)[C@H](CC[C@@H]4[C@@]5(C)C/C(=C\c6cccc([N+](=O)[O-])c6)C(=O)C(C)(C)[C@@H]5CC[C@]43C)[C@@H]12 | > 10 | 75 | 31 | 7.1 | 41 | 4.7 | 69 | 12.2 | 7.6 | > 10 | 70 | 1.715 | 2.591 | 1.602 | 3.009
C=C(C)[C@@H]1CC[C@]2(C(=O)O)CC[C@]3(C)[C@H](CC[C@@H]4[C@@]5(C)C/C(=C\c6cccnc6)[C@H](O)C(C)(C)[C@@H]5CC[C@]43C)[C@@H]12 | > 10 | 71 | 63 | 3.9 | 26 | 3.4 | 65 | 12.4 | 5.04 | 5.8 | 72 | 3.18 | 3.65 | 2.46 | 
C=C(C)[C@@H]1CC[C@]2(C(=O)O)CC[C@]3(C)[C@H](CC[C@@H]4[C@@]5(C)C/C(=C\c6ccc(Br)cc6)[C@H](O)C(C)(C)[C@@H]5CC[C@]43C)[C@@H]12 | 8.2 | 80 | 48 | 8.1 | 48 | 1.8 | 66 | 35.3 | 5.7 | > 10 | 64 | 4.36 | 19.63 | 6.2 | 4.3
